# Shown are actives, neighbours in structure and some others; about 3.7% of the full set was active somewhere.
# KCNQ1 inh: inhibitors of human KCNQ1 channel, primary screen, cell-based, thallium flux, high-throughput; Potassium voltage-gated channel subfamily KQT member 1 (Homo sapiens), P51787; CHO-K1 KCNQ1, FluxOR thallium flux fluorescence; hits give high values; B-score at 10 µM; actives 1.3% (n = 310,000);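 active = compounds whose thallium flux B-score, printed positive for inhibition, exceeds three library SD while starting fluorescence stays within three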;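 note: channel opened by potassium depolarization with thallium stimulus after 20 min compound exposure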
# hERG protect: hERG rescue from dofetilide block, primary screen, cell-based, CHO-hERG, FluxOR thallium flux, dofetilide IC70; Voltage-gated inwardly rectifying potassium channel KCNH2 (Homo sapiens), Q12809; dofetilide IC70 present; activation (rescue from dofetilide block), less the hit threshold, % at 10 µM; actives 0.51% (n = 310,000); AID 1511, 2009;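 active = activation above the mean of controls blocked by dofetilide plus 5 SD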;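 note: thallium influx through hERG after potassium depolarization seen as dye fluorescence rise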
# KCNK9 block: KCNK9 potassium channel inhibitors, primary screen, HEK293 cells, thallium flux; B-score at 10 µM; actives 1.2% (n = 310,000); FluxOR thallium flux fluorescence; hits give low values; AID 488922, 2010;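 active = ratio B-score over 3 SD below the library mean, with starting fluorescence within 5 SD of its mean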;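 note: negative B-score means less thallium flux so channel inhibition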
# KCNQ1 pot: potentiators or activators of KCNQ1 channel, primary screen, cell-based, thallium flux, high-throughput | AID 2648, 2010 | B-score at 10 µM | Potassium voltage-gated channel subfamily KQT member 1 (Homo sapiens), P51787 | CHO-K1 KCNQ1, thallium flux FluxOR fluorescence; hits give high values | actives 0.35% (n = 310,000);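 active = fluorescence ratio B-score, a plate-corrected score, at least three library SD, with initial intensity B-score within 5 SD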
#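 Material: CHO-K1 cells stably expressing KCNQ1. Medium: assay buffer for compound exposure, DMSO matched across wells. Reagent: K+/Tl+ depolarizing stimulus. Compound dosing: single-concentration screen. Times: 37 °C overnight plating, 90-min dark dye load, 20-min compound pretreatment. Technique: FluxOR Tl+ flux fluorescence.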
# Kir21 block: inhibitors of mouse Kir2.1 inward-rectifier potassium channel; B-score at 10 µM; Inward rectifier potassium channel 2 (Mus musculus), P35561; HEK293-Kir2.1, FluxOR thallium flux fluorescence; hits give low values; actives 0.85% (n = 310,000);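 active = fluorescence ratio B-score at or below minus 3 SD of library scores, with starting-brightness B-score within 2 SD, cut at about -4.2 in these data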;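 note: channel flux triggered by added potassium and thallium sulfate stimulus; B-score of peak minus minimum fluorescence over baseline after thallium stimulus; more negative B-score means stronger Kir2.1 block with less thallium influx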
# KCNK3 block: human KCNK3 channel inhibitors, primary screen, CHO cells, FluxOR thallium flux, B-score; FluxOR fluorescence; hits give low values; actives 0.84% (n = 340,000); B-score at 10 µM; Potassium channel subfamily K member 3 (Homo sapiens), O14649; AID 602410, 2012;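 active = B-score under library mean minus 4 SD, starting fluorescence ratio at most library mean plus 5 SD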;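 note: more negative B-score means stronger inhibition of thallium flux through KCNK3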
# KCNK9 block conf: KCNK9 potassium channel inhibitors, confirmation, HEK293 cells, thallium flux, duplicate; inhibition, % at 10 µM; actives 43% (n = 4,900); FluxOR thallium flux fluorescence; shares compounds with KCNK9 block;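 active = thallium signal inhibited by more than 5 SD of the compound-free buffer control wells, on both duplicate plates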;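 note: 0% = assay buffer control wells without compound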
# Kir2-1 spec: mouse Kir2.1 channel inhibition, confirmation, selectivity assay for KCNK9 modulator project, cell-based, HEK293, thallium flux. Kir2.1 cells, FluxOR thallium flux fluorescence. inhibition, % at 10 µM. shares compounds with KCNK9 block. actives 4% (n = 4,900);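 active = thallium signal drop more than 5 SD beyond the mean of the no-compound control wells, seen in both duplicate plates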;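 note: signal is fluorescence rise after thallium addition divided by baseline fluorescence; plate controls were assay buffer only for no effect and full block by chlorpromazine control for full effect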
# HEK293 Tl ctr: thallium flux in non-induced HEK293 cells, confirmation, counter-screen for KCNK9 inhibitor project, cell-based, second counter screen, non-induced KCNK9-HEK293; FluxOR thallium flux; AID 492997, 2010; inhibition, % at 10 µM; shares compounds with KCNK9 block; actives 40% (n = 4,900);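 active = thallium signal drop beyond 5 SD of the untreated control mean, on both duplicate plates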;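 note: plate controls were buffer only IC0 wells for no effect and SID17386958 at its maximal inhibitory level for full effect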
# Starred values were filed as active, the others as inactive; i = inactive; nt = no result given.
SMILES,KCNQ1 inh,hERG protect,KCNK9 block,KCNQ1 pot,Kir21 block,KCNK3 block,KCNK9 block conf,Kir2-1 spec,HEK293 Tl ctr
CCOC(=O)C1(Cc2ccc(OC)cc2)CCN(C(=O)c2cc(C)nn2C)CC1,i,-11,i,i,0.55,i,nt,nt,nt
O=C(/C=C\c1ccc(-c2cccc([N+](=O)[O-])c2)o1)N1CCOCC1,i,1,i,i,1.1,i,nt,nt,nt
CSc1ccc(CN2CCCC(N3CCN(c4ccccc4)CC3)C2)cc1 (stereo not drawn),i,-8,i,i,-1.1,i,nt,nt,nt
N#Cc1c(C(F)(F)F)cc(-c2ccc(Cl)cc2)[nH]c1=O,i,-3,i,i,0.63,i,nt,nt,nt
COc1ccc(NC(=O)CN2CCN(c3c(C)cc(C)cc3C)CC2)cc1,i,-8,i,i,0.35,i,i,40%*,i
CCCCC(=O)Nc1ccc2c(c1)nc(CN1CCN(C(=O)OCC)CC1)n2C,i,-7,i,i,-0.76,i,nt,nt,nt
O=C1C(Cc2ccccc2O)NC(=S)N1c1ccccc1 (stereo not drawn),i,-3,i,i,-0.11,i,nt,nt,nt
Cc1ccc(C(c2nnnn2C(C)(C)C)N(Cc2ccco2)Cc2cccs2)cc1 (stereo not drawn),i,-8,-17*,i,1.1,i,66%*,i,30%*
CC(=O)/C=C/c1ccccc1Oc1c(F)c(F)nc(F)c1F,i,-5,i,i,-1.1,i,i,i,i
O=C(Cc1ccc([N+](=O)[O-])cc1)Oc1ccccc1,nt,nt,nt,nt,nt,i,nt,nt,nt
Cc1noc(C)c1COc1ccc(C(=O)N2CCN(c3ccccn3)CC2)cc1,i,-15,i,i,-1.6,i,nt,nt,nt
O=C(CCn1c(=S)oc2ccccc21)Nc1ccc(F)cc1,i,-6,i,i,1.9,i,nt,nt,nt
Cc1cccc(N(C)S(=O)(=O)c2c(C)noc2C)c1,i,-4,i,i,-2,i,nt,nt,nt
COc1ccc(Br)cc1C(=O)Nc1ccccc1-c1ccccc1,i,-3,-10*,i,2,i,52%*,i,42%*
CC(=O)N1CCCc2ccc(NS(=O)(=O)c3ccccc3)cc21,i,-13,i,i,1.4,i,nt,nt,nt
FC(F)(F)c1ccc(CSc2nccn2-c2ccccc2)cc1,i,-15,i,i,-4.6*,i,i,i,i
CCOC(=O)Cc1c(C)nc2c(-c3ccccc3OC)c(C)nn2c1C,i,-7,i,i,2.6,i,i,i,i
COc1ccccc1-n1c2nc3ccccc3nc2c2c(=O)n(-c3cc(C)cc(C)c3)cnc21,i,-10,-8.5*,i,1.7,i,i,i,25%*
Cc1ccc(C)c(S(=O)(=O)N2CCN(C(=O)c3cncc(Br)c3)CC2)c1,i,-10,i,i,0.7,i,nt,nt,nt
CC1(c2ccccc2)NC(=O)N(CC(=O)Nc2ccc3c(c2)OCO3)C1=O (stereo not drawn),i,-10,i,i,0.21,i,nt,nt,nt
CCOC(=O)c1sc2nc(CC(=O)OC)nc(NCc3ccco3)c2c1C,i,-9,i,i,-1.3,i,nt,nt,nt
COC(=O)c1cccc(F)c1C(=O)c1cccc2ccccc12,nt,nt,nt,nt,nt,i,nt,nt,nt
CC(=O)c1ccc(N2CCN(C(=O)c3cc(-c4ccncc4)nc4ccc(Cl)cc34)CC2)cc1,i,-13,i,i,1.8,i,nt,nt,nt
CC1(c2nnc(-c3cccc(Cl)c3)o2)CC(c2c(Cl)cccc2Cl)=NO1 (stereo not drawn),i,-24,-10*,i,-0.69,i,58%*,i,29%*
CC(C)NC(C(=O)Nc1cc(Cl)cc(Cl)c1)c1ccccc1 (stereo not drawn),i,-11,-9.3*,i,-0.83,i,34%*,i,25%*
SMILES,KCNQ1 inh,hERG protect,KCNK9 block,KCNQ1 pot,Kir21 block,KCNK3 block,KCNK9 block conf,Kir2-1 spec,HEK293 Tl ctr
Cc1ccc(N=Nc2c(O)ccc3n[nH]nc23)cc1,i,-9,i,i,2.8,i,i,i,i
COc1ccc(CCNC(=O)CN2C(=O)NC3(CCCCC3C)C2=O)cc1 (stereo not drawn),nt,nt,nt,nt,nt,i,nt,nt,nt
CCOc1ccccc1NC(=O)CSc1nc2ccccc2nc1N1CCCC1,6*,-16,-8.6*,i,-0.09,i,i,i,i
COc1c(Cl)cc(Cl)cc1C(=O)n1nc(C)cc1C,i,-5,i,i,-2.1,i,i,i,i
CC1(C)CC(C(CCN(Cc2ccccc2)C(=O)c2ccco2)c2ccc(F)cc2)CCO1 (stereo not drawn),i,-13,-10*,i,1.4,i,67%*,i,50%*
CCn1c(=O)c([N+](=O)[O-])c(NCCN(C)C)c2ccccc21,i,-10,i,i,1.2,i,nt,nt,nt
COc1ccc(C(=O)N2CCCC(Nc3ccc(C(C)C)cc3)C2)c(OC)n1 (stereo not drawn),i,-12,i,i,-0.25,i,i,i,i
CCN(CC)S(=O)(=O)c1ccc(C(=O)NCCN(C)C)cc1,i,-6,i,i,-0.04,i,nt,nt,nt
COc1ccccc1N1CCN(C(=O)CCSCc2ccccc2F)CC1,i,-24,i,i,-0.23,i,nt,nt,nt
COc1ccc(C(=O)O)cc1S(=O)(=O)Nc1ccccc1C(=O)NCc1ccc2c(c1)OCO2,nt,nt,nt,nt,nt,i,nt,nt,nt
COc1ccccc1OCc1ccc(C(=O)Nc2ccncc2)o1,i,-13,i,i,0.44,i,nt,nt,nt

# Compound activity (PubChem)
